{
  "source": "paper PMC5160999",
  "about": "(ChemMedChem, 2016)",
  "key": {"[1]": {"system": "E. coli, P. aeruginosa, K. pneumoniae and A. baumannii", "test": "Growth inhibition, four Gram-negative bacteria taken together", "assay_type": "cell-based", "settings": "read-out: IC50, activity against all four Gram-negatives"}, "[2]": {"system": "E. coli BL21(DE3) with PaFPPS overexpression", "test": "Growth inhibition of E. coli overexpressing PaFPPS", "assay_type": "cell-based", "settings": "Escherichia coli"}, "[3]": {"system": "E. coli, A. baumannii, K. pneumoniae and P. aeruginosa", "test": "Synergy of 11 with fosmidomycin, mean over four Gram-negative bacteria", "assay_type": "cell-based"}, "M. smegmatis": {"system": "M. smegmatis", "test": "M. smegmatis growth inhibition", "assay_type": "cell-based, Mycobacterium smegmatis"}, "A. baumannii [4]": {"system": "A. baumannii", "test": "A. baumannii growth inhibition assay", "assay_type": "cell-based", "settings": "Acinetobacter baumannii", "procedure,_shortened": "(§1)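 Strains: A. baumannii ATCC 19606, K. pneumoniae ATCC 27736 and P. aeruginosa PA01, grown overnight in cation-adjusted Mueller-Hinton broth. Cultures diluted 1000-fold in fresh broth, with test compound as a 3-fold series from 1 mm to 46 nm. Incubated overnight at 37°C, 200 RPM; OD600 read. Rescue arm: farnesol 200 μm in the medium. Duplicate experiments, mean±SD.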"}, "P. aeruginosa (PA01)": {"system": "P. aeruginosa (PA01)", "test": "P. aeruginosa growth inhibition assay", "assay_type": "cell-based", "settings": "Pseudomonas aeruginosa", "procedure,_shortened": "as §1"}, "E. coli [5]": {"system": "E. coli", "test": "Synergy/antagonism two-drug combination assay, E. coli", "assay_type": "cell-based"}, "HsFPPS": {"target": "T1, HsFPPS (Homo sapiens, UniProt P14324)", "T1 sequence (P14324 1-419)": "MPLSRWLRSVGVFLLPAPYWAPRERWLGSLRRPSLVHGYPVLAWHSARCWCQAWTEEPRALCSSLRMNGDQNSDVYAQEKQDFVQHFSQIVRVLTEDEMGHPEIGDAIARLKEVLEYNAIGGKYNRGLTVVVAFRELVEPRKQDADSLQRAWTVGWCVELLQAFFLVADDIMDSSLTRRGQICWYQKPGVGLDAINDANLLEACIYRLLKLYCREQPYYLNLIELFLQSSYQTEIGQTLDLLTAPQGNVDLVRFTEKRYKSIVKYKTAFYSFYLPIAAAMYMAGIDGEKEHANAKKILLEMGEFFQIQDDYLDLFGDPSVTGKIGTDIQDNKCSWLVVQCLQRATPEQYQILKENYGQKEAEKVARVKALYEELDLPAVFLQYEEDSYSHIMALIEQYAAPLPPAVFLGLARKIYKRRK", "test": "HsFPPS inhibition, phosphate release assay", "assay_type": "biochemical, H. sapiens"}, "TbFPPS": {"target": "TbFPPS (Trypanosoma brucei, UniProt Q86C09)", "test": "TbFPPS inhibition, phosphate release assay", "assay_type": "biochemical", "procedure,_shortened": "(§2)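 Purified enzyme (25 ng) preincubated with inhibitor for 10 min at room temperature in pH 7.0 buffer (10 mM HEPES, 150 mM NaCl, 5 mM MgCl2). Inhibitor stocks were 10 mM in DMSO or basic water, serially diluted from 1 mM to 1 nM. Reaction mix: 50 μM GPP, 50 μM IPP, purine nucleoside phosphorylase, inorganic phosphatase, ~600 μM MESG.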"}, "P. aeruginosa": {"system": "P. aeruginosa", "test": "Synergy/antagonism two-drug combination assay, P. aeruginosa", "assay_type": "cell-based"}, "K. pneumoniae [6]": {"system": "K. pneumoniae", "test": "Synergy/antagonism two-drug combination assay, K. pneumoniae", "assay_type": "cell-based"}, "B. subtilis": {"system": "B. subtilis", "test": "B. subtilis growth inhibition assay", "assay_type": "cell-based", "settings": "Bacillus subtilis, read-out: IC50 B. subtilis", "procedure,_shortened": "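B. subtilis ATCC 6051 grown overnight in LB and diluted 1000-fold in fresh LB. Test compound added as a 3-fold series from 1 mm to 46 nm. Incubated overnight at 37°C with shaking at 200 RPM; inhibition read from OD600.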"}, "HEK293": {"system": "HEK293", "test": "HEK293 toxicity assay", "assay_type": "cell-based", "settings": "Homo sapiens, HEK293, read-out: IC50 HEK293"}, "A. baumannii [7]": {"system": "A. baumannii", "test": "Synergy/antagonism two-drug combination assay, A. baumannii", "assay_type": "cell-based"}, "E. coli [8]": {"system": "E. coli", "test": "E. coli growth inhibition assay", "assay_type": "cell-based", "settings": "Escherichia coli", "procedure,_shortened": "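E. coli K-12 or BL21(DE3). Overnight starter culture diluted 1000-fold and grown to OD600 ~0.3, then diluted 500-fold into LB. Test compound added as a 3-fold series from 1 mm to 46 nm. Incubated 12 h at 37°C with shaking at 200 RPM; growth read as A600. IC50 by nonlinear regression. Rescue arm: farnesol 200 μm in the medium. Duplicate experiments, mean±SD.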"}, "PaFPPS": {"target": "PaFPPS (Pseudomonas aeruginosa, UniProt Q9HWY4)", "test": "PaFPPS inhibition, phosphate release assay", "assay_type": "biochemical", "procedure,_shortened": "as §2"}, "[9]": {"system": "S. aureus (Newman strain)", "test": "S. aureus growth inhibition assay", "assay_type": "cell-based", "settings": "Staphylococcus aureus, read-out: IC50 S. aureus", "procedure,_shortened": "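S. aureus Newman grown overnight in tryptic soy broth, then diluted 1000-fold in fresh medium. Test compound dosed as a 3-fold series from 1 mm to 46 nm. Incubated at 37°C, 200 RPM, overnight; growth read as OD600.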"}, "EcFPPS": {"target": "EcFPPS (Escherichia coli, UniProt P22939)", "sequence (P22939 whole entry)": "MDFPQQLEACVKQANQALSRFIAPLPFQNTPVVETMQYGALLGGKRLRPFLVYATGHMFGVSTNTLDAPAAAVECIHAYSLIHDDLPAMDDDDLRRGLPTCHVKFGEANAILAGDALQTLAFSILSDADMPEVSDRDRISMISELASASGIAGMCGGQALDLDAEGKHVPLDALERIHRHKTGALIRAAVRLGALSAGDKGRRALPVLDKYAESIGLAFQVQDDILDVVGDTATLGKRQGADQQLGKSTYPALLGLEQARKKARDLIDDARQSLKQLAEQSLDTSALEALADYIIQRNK", "test": "EcFPPS inhibition, phosphate release assay", "assay_type": "biochemical, E. coli", "procedure,_shortened": "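Purified recombinant FPPS (25 ng) preincubated with test compound for 10 min at room temperature in pH 7.0 buffer (10 mm HEPES, 150 mm NaCl, 5 mm MgCl2). Compound diluted from 1 mm to 1 nm. Reaction started with 50 μm GPP, 50 μm IPP, purine nucleoside phosphorylase, inorganic phosphatase and ~600 μm MESG.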"}, "K. pneumoniae [10]": {"system": "K. pneumoniae", "test": "K. pneumoniae growth inhibition assay", "assay_type": "cell-based", "settings": "Klebsiella pneumoniae", "procedure,_shortened": "as §1"}, "SmFPPS": {"target": "SmFPPS (Schistosoma mansoni, UniProt G4VEL6)", "test": "SmFPPS inhibition, phosphate release assay", "assay_type": "biochemical", "procedure,_shortened": "as §2"}, "[11]": {"target": "T2, human geranylgeranyl diphosphate synthase (HsGGPPS) (Homo sapiens, UniProt O95749)", "T2 sequence (O95749 1-300)": "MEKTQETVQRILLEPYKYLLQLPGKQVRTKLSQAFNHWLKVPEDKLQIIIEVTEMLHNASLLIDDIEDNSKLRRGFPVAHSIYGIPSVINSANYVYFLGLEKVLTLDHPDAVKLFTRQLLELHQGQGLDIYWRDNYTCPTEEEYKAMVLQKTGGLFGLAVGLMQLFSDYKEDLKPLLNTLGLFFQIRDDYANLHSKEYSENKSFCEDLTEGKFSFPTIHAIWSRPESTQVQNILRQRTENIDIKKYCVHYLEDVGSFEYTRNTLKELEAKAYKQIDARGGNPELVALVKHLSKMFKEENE", "test": "HsGGPPS inhibition", "assay_type": "biochemical"}, "[12]": {"settings": "E. coli, combination of 11 with fosmidomycin"}, "[13]": {"settings": "P. aeruginosa, combination of 11 with fosmidomycin"}, "[14]": {"settings": "K. pneumoniae, combination of 11 with fosmidomycin"}, "[15]": {"settings": "A. baumannii, combination of 11 with fosmidomycin"}},
  "note": "Read-outs that look alike come from different tables or passages of the source.",
  "data": [
    {"smiles": "O=P([O-])(O)C(C[n+]1ccn(CCCc2ccc(F)c(F)c2)c1)P(=O)(O)O", "note": "(stereo not shown) [compound 11, Hydrogen (2-(3-(3-(3,4-difluorophenyl)propyl)-1H-imidazol-3-ium-1-yl)-1-phosphonoethyl) phosphonate]", "values": [
      {"measurement": "IC50", "setting": "[1]", "value": "1 to 4", "unit": "µg/mL"},
      {"measurement": "IC50", "setting": "[2]; BL21-DE3, read-out: IC50 with RA", "value": "19 ± 2.4", "unit": "µg/mL"},
      {"measurement": "IC50", "setting": "[2]; BL21-DE3, read-out: IC50 without RA", "value": "1.6 ± 0.35", "unit": "µg/mL"},
      {"measurement": "mean FICI", "setting": "[3]", "value": "0.42 ± 0.17"},
      {"measurement": "IC50", "setting": "M. smegmatis; Mycolicibacterium smegmatis, read-out: IC50 M. smegmatis, cell growth inhibition", "value": "~7", "unit": "µg/mL"},
      {"measurement": "IC50 M. smegmatis", "setting": "M. smegmatis; cell growth inhibition", "value": "6.8 ± 3.0", "unit": "µg/mL"},
      {"measurement": "IC50", "setting": "A. baumannii [4]; read-out: IC50 A. baumannii", "value": "2.8 ± 0.7", "unit": "µg/mL"},
      {"measurement": "IC50", "setting": "A. baumannii [4]; read-out: IC50 with RA", "value": "18 ± 4.9", "unit": "µg/mL"},
      {"measurement": "IC50", "setting": "A. baumannii [4]; read-out: IC50 without RA", "value": "2.8 ± 0.7", "unit": "µg/mL"},
      {"measurement": "IC50", "setting": "P. aeruginosa (PA01); read-out: IC50 P. aeruginosa", "value": "3.5 ± 0.78", "unit": "µg/mL"},
      {"measurement": "IC50", "setting": "P. aeruginosa (PA01); read-out: IC50 with RA", "value": "23 ± 7.8", "unit": "µg/mL"},
      {"measurement": "IC50", "setting": "P. aeruginosa (PA01); read-out: IC50 without RA", "value": "3.5 ± 0.78", "unit": "µg/mL"},
      {"measurement": "FICI", "setting": "E. coli [5]; E. coli cell growth, combination of 32 and 11", "value": "0.31 ± 0.099"},
      {"measurement": "FIC", "setting": "E. coli [5]; [12]", "value": "0.24 ± 0.023"},
      {"measurement": "FIC Index", "setting": "E. coli [5]; [12]", "value": "0.39 ± 0.15"},
      {"measurement": "MIC", "setting": "E. coli [5]; Escherichia coli", "value": 6, "unit": "µg/mL"},
      {"measurement": "IC50", "setting": "HsFPPS", "value": "65 ± 12", "unit": "nM"},
      {"measurement": "IC50", "setting": "TbFPPS", "value": "120 ± 26", "unit": "nM"},
      {"measurement": "FIC", "setting": "P. aeruginosa; [13]", "value": "0.27 ± 0.057"},
      {"measurement": "FIC Index", "setting": "P. aeruginosa; [13]", "value": "0.44 ± 0.12"},
      {"measurement": "MIC", "setting": "P. aeruginosa; Pseudomonas aeruginosa", "value": 10, "unit": "µg/mL"},
      {"measurement": "FIC", "setting": "K. pneumoniae [6]; [14]", "value": "0.097 ± 0.012"},
      {"measurement": "FIC Index", "setting": "K. pneumoniae [6]; [14]", "value": "0.22 ± 0.026"},
      {"measurement": "MIC", "setting": "K. pneumoniae [6]; Klebsiella pneumoniae", "value": 6, "unit": "µg/mL"},
      {"measurement": "IC50", "setting": "B. subtilis", "value": "39 ± 13", "unit": "µg/mL"},
      {"measurement": "IC50", "setting": "HEK293", "value": "27 ± 4", "unit": "µg/mL"},
      {"measurement": "FIC", "setting": "A. baumannii [7]; [15]", "value": "0.37 ± 0.17"},
      {"measurement": "FIC Index", "setting": "A. baumannii [7]; [15]", "value": "0.64 ± 0.23"},
      {"measurement": "MIC", "setting": "A. baumannii [7]; Acinetobacter baumannii", "value": 6, "unit": "µg/mL"},
      {"measurement": "IC50", "setting": "E. coli [8]; read-out: IC50 E. coli", "value": "2.1 ± 0.57", "unit": "µg/mL"},
      {"measurement": "IC50", "setting": "E. coli [8]; read-out: IC50 with RA", "value": "19 ± 4.1", "unit": "µg/mL"},
      {"measurement": "IC50", "setting": "E. coli [8]; read-out: IC50 without RA", "value": "2.1 ± 0.57", "unit": "µg/mL"},
      {"measurement": "IC50", "setting": "PaFPPS", "value": "320 ± 68", "unit": "nM"},
      {"measurement": "IC50", "setting": "[9]", "value": "> 100", "unit": "µg/mL"},
      {"measurement": "IC50", "setting": "EcFPPS", "value": "120 ± 25", "unit": "nM"},
      {"measurement": "IC50", "setting": "K. pneumoniae [10]; read-out: IC50 K. pneumoniae", "value": "2.3 ± 0.49", "unit": "µg/mL"},
      {"measurement": "IC50", "setting": "K. pneumoniae [10]; read-out: IC50 with RA", "value": "13 ± 1.8", "unit": "µg/mL"},
      {"measurement": "IC50", "setting": "K. pneumoniae [10]; read-out: IC50 without RA", "value": "2.3 ± 0.49", "unit": "µg/mL"},
      {"measurement": "IC50", "setting": "SmFPPS", "value": "570 ± 110", "unit": "nM"},
      {"measurement": "IC50", "setting": "[11]", "value": "390 ± 73", "unit": "nM"}
    ]}
  ]
}
